Most compounds without a hit are left out; they make up all but 2% or so of the library.
NSD2 HMT inh: blocks human histone methyltransferase NSD2; NSD2 peptide methylation, AlphaScreen, 120 min; inhibition, % at 12.5 µM; 0.54% of 310,000 active; in the data active = inhibition above about 50%
XiGFP reactiv: reactivates the inactive X chromosome in mouse fibroblasts; XiGFP mouse fibroblasts, % GFP-positive cells imaging, 3 d; cells co-treated with 5-aza-dC sensitizer; scaled so ellipticine positive control = 100%; activation, % at 7.58 µM; 0.055% of 360,000 active;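 active = mean normalized replicate activation at least 10% and every replicate at or above 10%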;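 also: 0% = median of on-plate neutral control wells and 100% = ellipticine 6 µM median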
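Material: XiGFP fibroblasts, SV40-immortalized; Buffer or medium: DMEM containing 5-aza-dC; Compound dosing: single point; Times: 3 days compound exposure.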
SR-BI HDL uptake: blocks mouse SR-BI lipid uptake from DiI-HDL; inhibition, % at 12.5 µM; Q61009; 0.96% of 320,000 active; ldlA[mSR-BI] CHO cells, DiI-HDL uptake fluorescence, 3 h;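 active = mean replicate inhibition of at least 70% and a set share of replicates each scoring 70 or more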;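 also: 0% = median of neutral control wells and 100% = median of positive control wells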
Target sequence (Q61009 whole entry, looked up): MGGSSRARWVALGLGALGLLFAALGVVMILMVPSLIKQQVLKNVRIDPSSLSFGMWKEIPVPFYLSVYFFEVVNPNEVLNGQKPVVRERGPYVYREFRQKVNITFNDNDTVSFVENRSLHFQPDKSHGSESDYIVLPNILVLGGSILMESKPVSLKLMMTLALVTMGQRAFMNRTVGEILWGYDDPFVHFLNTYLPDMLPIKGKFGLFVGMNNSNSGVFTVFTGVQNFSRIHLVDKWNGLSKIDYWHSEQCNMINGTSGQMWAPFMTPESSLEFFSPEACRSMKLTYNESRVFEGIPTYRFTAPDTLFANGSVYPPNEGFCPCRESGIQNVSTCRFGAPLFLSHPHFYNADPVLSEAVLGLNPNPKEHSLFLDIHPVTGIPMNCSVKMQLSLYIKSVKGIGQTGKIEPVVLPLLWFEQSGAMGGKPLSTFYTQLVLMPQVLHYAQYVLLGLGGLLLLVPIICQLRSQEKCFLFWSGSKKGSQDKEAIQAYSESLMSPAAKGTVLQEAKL
sPLA2-III inh: Blocks human group III sPLA2 activity; Q9NZ20; QFRET BODIPY PC-A2 liposome hydrolysis, fluorescence; inhibition, % at 12.2 µM; 0.56% of 370,000 active; AID 743126;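 active = inhibition above mean plus 3 SD of compounds lying within the high and low control bounds, cut at about 19% in these data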;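 also: 0% = median of test compound wells and 100% = no enzyme DMSO wells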
SR-BI DiI-HDL act: activators of SR-BI mediated HDL lipid uptake | activation, % at 12.5 µM | AID 504775 | CHO ldlA[mSR-BI] cells, DiI-HDL uptake fluorescence, 3 h; 100 = double the neutral-control signal | 0.096% of 320,000 active;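 active = mean replicate activation of at least 60% and every replicate at or above 60%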;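 also: 0% = median plate neutral-control signal and 100% = twice that signal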
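system = CHO ldlA[mSR-BI] cells, LDL receptor-null, SR-BI overexpressing | medium = Ham's F12 with 0.5% BSA, HEPES 25 mM, pH 7.4 | probe or stimulus = DiI-HDL 10 µg/mL | compound dosing = single-point compound dose | incubation = compound exposure 3 h, 37 °C | technique = DiI fluorescence, bottom read | read-out = cell-associated DiI fluorescence as measure of HDL uptake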
ARNT TACC3 PPI: ARNT/TACC3 interaction disruption. Q9Y6A5. AlphaScreen His-ARNT PAS-B/GST-TACC3 binding, luminescence; TACC3 fragment carries E629A point mutation. inhibition, % at 9.99 µM. 0.66% of 390,000 active. AID 623870;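 active = mean inhibition of replicates at least 50% and at least half of replicates each reaching 50%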;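 also: 0% = complete ARNT plus TACC3 wells and 100% = ARNT alone without TACC3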
sPLA2 confirm: human GIII-sPLA2 inhibition, confirmation | recombinant hGIII-sPLA2, BODIPY PC-A2 QFRET fluorescence | shares compounds with sPLA2-III inh | inhibition, % at 12.2 µM | AID 743280 | 34% of 2,000 active;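 active = mean inhibition across triplicates above the hit cutoff set in the earlier primary screen, cut at about 19% in these data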;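 also: 0% = enzyme with DMSO and 100% = DMSO wells lacking enzyme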
535nm interf: optically interferes with 535nm fluorescence in sPLA2 counter-screen; inhibition, % at 12.2 µM; 8.5% of 2,000 active; shares compounds with sPLA2-III inh; BODIPY FL product fluorescence interference, QFRET;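 active = average inhibition above the solvent-only control mean plus 3 SD, cut at about 6% in these data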;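 also: 0% = DMSO with substrate plus product and 100% = DMSO with substrate alone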
535nm interf DR: interferes with 535nm fluorescence in dose response counter-screen. shares compounds with sPLA2-III inh. BODIPY FL product fluorescence interference, cell-free. IC50, µM. 240 tested, under 10 active. AID 743455;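 active = IC50 at or below 10 µM; inactive = IC50 above 10 µM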
* marks the source's active call; other numbers are inactive results; · = not tested or not shown.

SMILES	NSD2 HMT inh	XiGFP reactiv	SR-BI HDL uptake	sPLA2-III inh	SR-BI DiI-HDL act	ARNT TACC3 PPI	sPLA2 confirm	535nm interf	others
Cc1cccc(Oc2cc(N)cc([N+](=O)[O-])c2)c1	2	0	-16	20*	16	·	16	-2
COC(=O)Nc1cccn(Cc2c(Cl)cccc2Cl)c1=O	2	·	-2	0	2	-4	·	·
COc1ccc(OC)c(Nc2nc(-c3cccc([N+](=O)[O-])c3)nc3ccccc23)c1	-1	·	38	0	-38	-7	·	·
Cc1noc(C)c1C(=O)OCC(=O)Nc1cc(Cl)ccc1Oc1ccccc1	1	·	43	-10	-43	-1	·	·
C[C@H](CO)N1C[C@H](C)[C@H](CN(C)C(=O)CCC(F)(F)F)OCCCC[C@H](C)Oc2ccc(NS(=O)(=O)c3ccc(Cl)cc3)cc2C1=O	·	0	·	·	·	3	·	·
CCOC(=O)c1sc(NC(C)=O)nc1C	1	·	-2	23*	2	-7	3	-8
CCCCN1C(=O)Nc2ccccc2S1(=O)=O	-2	0	19	-5	-19	-5	·	·
CCOC(=O)C(=O)NNc1ccc(C)cc1	2	0	1	21*	-1	-3	2	1
CC(=O)Nc1c(Cl)cc2c(c1Cl)Cc1ccccc1-2	-1	0	-1	-5	1	1	·	·
COc1cc(NC(=S)NCCN2CCOCC2)cc(OC)c1OC	3	0	-9	12	9	-17	·	·
c1ccc2c(c1)[nH]c1ccncc12	·	0	38	-11	-38	-2	·	·
C/C(=N\NC(=S)NC(C)C)c1ccc(Cl)c([N+](=O)[O-])c1	·	0	·	20*	·	0	19*	5
COc1ccc(C(=O)NC(=S)NNC(=O)c2c(-c3ccccc3)noc2C)cc1OC	2	0	10	20*	-10	7	29*	-10	535nm interf DR=>122
O=C(OCCC12CC3CC(CC(C3)C1)C2)c1ccc(NCc2cc(O)ccc2O)cc1	8	3	17	21*	-17	27	21*	13*
COc1cc2c(cc1OC)C1(C)N(CC2)C(C(C)=O)=NN1c1ccc(Cl)cc1 (configuration not stated)	-17	0	·	20*	·	·	9	-5
CCOCCCNC(=O)c1cc2c(-c3ccc(Cl)cc3)nn(C)c2s1	·	0	62	5	-62	-2	·	·
COc1ccc2c(c1)CCC/C2=N\NC(=O)c1ccoc1C	-1	0	12	21*	-12	-2	12	-5
Cn1c(=O)c(C(=O)NNC(=O)c2ccccc2Br)c(O)c2ccccc21	7	0	20	30*	-20	-5	2	4
COc1ccc2c3c(n(C)c2c1)[C@@H](CO)NCC31CN(Cc2ccc(Cl)cc2)C1	·	0	·	·	·	·	·	·
COC(=O)c1sc(C(C)(C)C)cc1CSc1ccccc1	·	0	31	21*	-31	-8	-21	-8
CC(Oc1ccccc1F)c1nnc(SCC(=O)NCc2ccc3c(c2)OCO3)o1 (configuration not stated)	·	0	12	84*	-12	·	-1	-5
CCN(CC)c1ccc(NC(=O)CSc2nc3ccccc3c(=O)n2-c2ccc(C)cc2)cc1	4	·	·	28*	·	·	30*	-11	535nm interf DR=>122
CC(C)c1nnc(SCC(=O)NCc2ccco2)n1C	0	·	-12	2	12	23	·	·
CCCCNC(=O)N1CCc2[nH]c3ccccc3c2C1	0	0	10	-1	-10	1	·	·
CCOc1ccc2nc(Cl)c(C3CC(c4ccco4)=NN3S(=O)(=O)c3ccccc3)cc2c1 (configuration not stated)	-3	0	14	29*	-14	·	2	-13
SMILES	NSD2 HMT inh	XiGFP reactiv	SR-BI HDL uptake	sPLA2-III inh	SR-BI DiI-HDL act	ARNT TACC3 PPI	sPLA2 confirm	535nm interf	others
CCCCNC(=S)Nc1ccc2cn[nH]c2c1	0	0	-13	21*	13	-1	6	-1
COc1ccc(-c2cc3nc(C)cc(N)n3n2)cc1	1	·	26	1	-26	-5	·	·
CC1(C(=O)NS(=O)(=O)C2CC2)CCN(C(=O)c2c(F)cccc2F)C1 (configuration not stated)	-5	0	·	20*	·	·	3	2
Cc1ccc(NC(=O)Cn2cccc2C2=NC(c3ccccc3)CO2)cc1C (configuration not stated)	-1	0	54	21*	-54	-2	-7	-13
COc1ccccc1NC(=S)N1CCC(c2nc3cc(C)c(C)cc3[nH]2)CC1	0	·	·	21*	·	-3	13	-12
O=[N+]([O-])c1ccccc1S(=O)(=O)NCCSCc1ccco1	4	0	6	-6	-6	12	·	·
Cc1cccc(NC(=S)NNC(=O)c2ccc(O)cc2O)c1C	1	0	14	42*	-14	25	33*	3	535nm interf DR=>122
CC(C)Sc1cc(N2CCCC2)nc(-c2ccccc2)n1	1	·	55	7	-55	-9	·	·
CCOC(=O)N1CCN(S(=O)(=O)N2CCCC(C(=O)NCCc3ccc(Cl)cc3)C2)CC1 (configuration not stated)	-2	0	28	-4	-28	-2	·	·
Cc1cccc(C)c1NC(=S)NC1CCCCC1	0	0	21	24*	-21	6	21*	-5
CCn1c(NC(=S)Nc2ccccc2)nc2ccccc21	1	·	·	23*	·	1	24*	3
CC1CCN(C2(O)C(=O)Nc3ccc([N+](=O)[O-])cc32)CC1 (configuration not stated)	2	·	18	-2	-18	9	·	·
N=C1C=CC(=C(c2ccc(N)cc2)c2ccc(N)cc2)C=C1	·	0	104*	21*	-104	3	17	-1
CCCC[n+]1ccn(-c2nc3ccccc3nc2[N-]S(=O)(=O)c2ccc(Br)cc2)c1	2	0	-32	21*	32	-6	0	-12
Cc1cc(C(=O)OCC(=O)NCc2ccccc2)c(C)o1	-2	0	2	0	-2	16	·	·

Screens from PubChem BioAssay.
